Measured values taken from ChEMBL document CHEMBL2434944, “Novel acetamidothiazole derivatives: synthesis and in vitro anticancer evaluation” (Eur J Med Chem, 2013).

How the values were obtained:
M14 = assay: Growth inhibition of human M14 cells assessed as cell growth at 10^-5 M after 48 hrs by sulforhodamine B assay relative to control; type: functional; conditions: M14, 48 h, read-out: Activity
Method in brief: (§1)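 NCI-60 single-dose screen at 10^-5 M. Cells grown in RPMI 1640 with 5% FBS and 2 mM L-glutamine, plated at 5,000–40,000 cells/well according to doubling time, and preincubated 24 h at 37°C, 5% CO2. Compound dissolved in DMSO and added. Exposure 48 h. Adherent cells fixed with cold TCA (10% final), suspension cells with 16% final TCA. Read-out is 0.4% SRB staining, dye solubilised in 10 mM Tris, absorbance at 515 nm. Percent growth is calculated against the time-zero plate and untreated control.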

KM12 = assay: Growth inhibition of human KM12 cells assessed as cell growth at 10^-5 M after 48 hrs by sulforhodamine B assay relative to control; type: functional; conditions: KM12, 48 h, read-out: Activity; method in brief: as §1
SK-MEL-28 = assay: Growth inhibition of human SK-MEL-28 cells assessed as cell growth at 10^-5 M after 48 hrs by sulforhodamine B assay relative to control; type: functional; conditions: SK-MEL-28, 48 h, read-out: Activity; method in brief: as §1
RPMI-8226 = assay: Growth inhibition of human RPMI8226 cells assessed as cell growth at 10^-5 M after 48 hrs by sulforhodamine B assay relative to control; type: functional; conditions: RPMI-8226, 48 h, read-out: Activity; method in brief: as §1
NCI-H226 = assay: Growth inhibition of human NCI-H226 cells assessed as cell growth at 10^-5 M after 48 hrs by sulforhodamine B assay relative to control; type: functional; conditions: NCI-H226, 48 h, read-out: Activity; method in brief: as §1
LOX IMVI = assay: Growth inhibition of human LOXIMVI cells assessed as cell growth at 10^-5 M after 48 hrs by sulforhodamine B assay relative to control; type: functional; conditions: read-out: Activity; method in brief: as §1
HOP-92 = assay: Growth inhibition of human HOP92 cells assessed as cell growth at 10^-5 M after 48 hrs by sulforhodamine B assay relative to control; type: functional; conditions: HOP-92, 48 h, read-out: Activity; method in brief: as §1
[1] = Growth inhibition of human Hs 578T cells assessed as cell growth at 10^-5 M after 48 hrs by sulforhodamine B assay relative to control; type: functional; conditions: read-out: Activity; method in brief: as §1
SNB-19 = assay: Growth inhibition of human SNB19 cells assessed as cell growth at 10^-5 M after 48 hrs by sulforhodamine B assay relative to control; type: functional; conditions: SNB-19, 48 h, read-out: Activity; method in brief: as §1
TK-10 = assay: Growth inhibition of human TK10 cells assessed as cell growth at 10^-5 M after 48 hrs by sulforhodamine B assay relative to control; type: functional; conditions: TK-10, 48 h, read-out: Activity
Method in brief: (§2)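 NCI-60 single-dose screen, 10^-5 M final. Cells grown in RPMI 1640 with 5% FBS and 2 mM L-glutamine, seeded at 5,000–40,000 cells/well by doubling time. Preincubated 24 h at 37°C, 5% CO2. Compound in DMSO, diluted in medium with gentamicin, then 48 h exposure. Fixed with cold TCA, SRB stained, A515 read. Percent growth vs untreated control, time-zero plate corrected.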

SW-620 = assay: Growth inhibition of human SW620 cells assessed as cell growth at 10^-5 M after 48 hrs by sulforhodamine B assay relative to control; type: functional; conditions: SW-620, 48 h, read-out: Activity; method in brief: as §2
HT-29 = assay: Growth inhibition of human HT-29 cells assessed as cell growth at 10^-5 M after 48 hrs by sulforhodamine B assay relative to control; type: functional; conditions: HT-29, 48 h, read-out: Activity; method in brief: as §1
T47D = assay: Growth inhibition of human T47D cells assessed as cell growth at 10^-5 M after 48 hrs by sulforhodamine B assay relative to control; type: functional; conditions: read-out: Activity; method in brief: as §2
SK-MEL-2 = assay: Growth inhibition of human SK-MEL-2 cells assessed as cell growth at 10^-5 M after 48 hrs by sulforhodamine B assay relative to control; type: functional; conditions: SK-MEL-2, 48 h, read-out: Activity; method in brief: as §1
[2] = molecular target: Mitogen-activated protein kinase 1 (Homo sapiens, UniProt P28482); assay: Inhibition of human MAPK1
[3] = molecular target: Proto-oncogene tyrosine-protein kinase Src (Homo sapiens, UniProt P12931); assay: Inhibition of human SRC
OVCAR-8 = assay: Growth inhibition of human OVCAR8 cells assessed as cell growth at 10^-5 M after 48 hrs by sulforhodamine B assay relative to control; type: functional; conditions: OVCAR-8, 48 h, read-out: Activity; method in brief: as §1
[4] = molecular target: T1, Leukotriene A-4 hydrolase (Homo sapiens, UniProt P09960); assay: Inhibition of human leukotriene A-4 hydrolase
T1 sequence (P09960 whole entry): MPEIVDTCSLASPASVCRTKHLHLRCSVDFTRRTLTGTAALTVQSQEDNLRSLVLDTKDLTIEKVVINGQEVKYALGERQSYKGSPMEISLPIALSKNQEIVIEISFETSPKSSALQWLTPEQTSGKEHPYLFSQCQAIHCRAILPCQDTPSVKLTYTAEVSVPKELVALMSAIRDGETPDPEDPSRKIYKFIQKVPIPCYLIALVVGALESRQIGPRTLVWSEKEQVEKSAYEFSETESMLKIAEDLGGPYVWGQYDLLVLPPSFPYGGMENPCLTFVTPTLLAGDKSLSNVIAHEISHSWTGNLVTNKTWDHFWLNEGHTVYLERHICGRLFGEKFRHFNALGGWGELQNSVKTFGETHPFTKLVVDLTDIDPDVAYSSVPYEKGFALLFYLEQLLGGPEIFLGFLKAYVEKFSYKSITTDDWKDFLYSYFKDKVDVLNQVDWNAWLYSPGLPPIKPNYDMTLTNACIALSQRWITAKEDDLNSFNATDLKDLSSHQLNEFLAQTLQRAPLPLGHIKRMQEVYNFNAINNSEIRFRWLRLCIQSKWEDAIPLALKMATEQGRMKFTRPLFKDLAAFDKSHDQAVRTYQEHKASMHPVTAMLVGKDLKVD

MDA-MB-435 = assay: Growth inhibition of human MDA-MB-435 cells assessed as cell growth at 10^-5 M after 48 hrs by sulforhodamine B assay relative to control; type: functional; conditions: MDA-MB-435, 48 h, read-out: Activity; method in brief: as §1
Cathepsin K = molecular target: T2, Cathepsin K (Homo sapiens, UniProt P43235); assay: Inhibition of human cathepsin K
T2 sequence (P43235 whole entry): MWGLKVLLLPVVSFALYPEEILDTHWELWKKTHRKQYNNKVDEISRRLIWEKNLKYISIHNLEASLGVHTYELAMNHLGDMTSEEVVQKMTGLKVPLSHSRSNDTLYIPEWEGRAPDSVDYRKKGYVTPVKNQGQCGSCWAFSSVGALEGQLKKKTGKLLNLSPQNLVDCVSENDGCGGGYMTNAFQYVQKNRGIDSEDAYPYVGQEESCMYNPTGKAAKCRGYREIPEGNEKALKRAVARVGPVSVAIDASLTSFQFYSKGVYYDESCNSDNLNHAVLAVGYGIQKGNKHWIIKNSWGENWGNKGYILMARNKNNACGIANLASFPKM

UACC-257 = assay: Growth inhibition of human UACC257 cells assessed as cell growth at 10^-5 M after 48 hrs by sulforhodamine B assay relative to control; type: functional; conditions: UACC-257, 48 h, read-out: Activity; method in brief: as §2

Chain of Mitogen-activated protein kinase 1 (P28482 whole entry): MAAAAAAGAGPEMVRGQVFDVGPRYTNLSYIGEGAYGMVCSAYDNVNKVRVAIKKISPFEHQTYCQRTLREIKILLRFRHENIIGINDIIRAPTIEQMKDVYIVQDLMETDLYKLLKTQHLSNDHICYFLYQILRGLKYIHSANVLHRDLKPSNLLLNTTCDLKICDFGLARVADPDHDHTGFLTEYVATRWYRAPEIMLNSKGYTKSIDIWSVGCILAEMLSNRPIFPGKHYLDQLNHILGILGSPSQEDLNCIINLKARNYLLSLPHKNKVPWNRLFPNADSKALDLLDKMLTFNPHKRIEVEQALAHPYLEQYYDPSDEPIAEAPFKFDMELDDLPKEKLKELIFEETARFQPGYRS
Chain of Proto-oncogene tyrosine-protein kinase Src (P12931 2-536 limits assumed): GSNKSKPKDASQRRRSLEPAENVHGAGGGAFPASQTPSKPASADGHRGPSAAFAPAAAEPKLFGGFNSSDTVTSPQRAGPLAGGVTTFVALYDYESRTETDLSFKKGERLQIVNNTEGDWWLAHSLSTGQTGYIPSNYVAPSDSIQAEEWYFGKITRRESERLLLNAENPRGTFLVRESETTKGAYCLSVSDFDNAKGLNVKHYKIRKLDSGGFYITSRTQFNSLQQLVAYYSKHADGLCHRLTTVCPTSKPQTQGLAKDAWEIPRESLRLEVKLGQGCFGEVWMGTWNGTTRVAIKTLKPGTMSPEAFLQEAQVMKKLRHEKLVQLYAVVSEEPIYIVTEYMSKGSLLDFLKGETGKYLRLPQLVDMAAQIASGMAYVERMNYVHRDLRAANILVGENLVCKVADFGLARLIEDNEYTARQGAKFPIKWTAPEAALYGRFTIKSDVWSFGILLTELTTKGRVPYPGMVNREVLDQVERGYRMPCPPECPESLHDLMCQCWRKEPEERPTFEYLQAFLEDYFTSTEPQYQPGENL

| Structure (SMILES) | growth at 10 µM (M14) | growth at 10 µM (KM12) | growth at 10 µM (SK-MEL-28) | growth at 10 µM (RPMI-8226) | growth at 10 µM (NCI-H226) | growth at 10 µM (LOX IMVI) | growth at 10 µM (HOP-92) | growth at 10 µM [1] | growth at 10 µM (SNB-19) | growth at 10 µM (TK-10) | growth at 10 µM (SW-620) | growth at 10 µM (HT-29) | growth at 10 µM (T47D) | growth at 10 µM (SK-MEL-2) | Ki [2] | Ki [3] | growth at 10 µM (OVCAR-8) | Ki [4] | growth at 10 µM (MDA-MB-435) | Ki (Cathepsin K) | also measured |
| --- | --- | --- | --- | --- | --- | --- | --- | --- | --- | --- | --- | --- | --- | --- | --- | --- | --- | --- | --- | --- | --- |
| CC(=O)N1CCN(C(=O)Cn2c(-c3ccc(C)cc3)csc2=N)CC1 | 97.9% | 99.4% | 98.9% | 82.3% | 96% | 85.5% | 60.9% | 105% | 100% | 121% | 97.6% | 105% | 73.4% | 113% | 2.23 µM | 15.3 µM | 98.4% | 1.64 µM | 80.6% | 24 µM | growth at 10 µM (UACC-257): 102% |
| CC(=O)N1CCN(C(=O)Cn2c(-c3ccccc3)csc2=N)CC1 | 97% | 102% | 101% | 97.3% | 88.8% | 94.3% | 75% | 110% | 103% | 138% | 109% | 101% | 85.9% | 108% | 3.67 µM | 34.3 µM | 96.7% | 2.59 µM | 105% | 21.9 µM | growth at 10 µM (UACC-257): 98.5% |
| N=c1scc(-c2ccccc2)n1CC(=O)N1CCOCC1 | 100% | 103% | 112% | 95.4% | 86.7% | 92% | 70% | 101% | 98.3% | 132% | 98% | 106% | 88.8% | 106% | 13.8 µM | 20.2 µM | 94.8% | 8.65 µM | 101% | 49.8 µM | growth at 10 µM (UACC-257): 111% |
| N=c1scc(-c2ccc(Cl)cc2)n1CC(=O)N1CCN(c2ccccc2)CC1 | 99.7% | 108% | 98.6% | 83.4% | 92.2% | 103% | 76.1% | 106% | 100% | 87.2% | 104% | 92.9% | 88.9% | 79% | 0.501 µM | 1.9 µM | 97.8% | 0.093 µM | 92.2% | 11.1 µM | growth at 10 µM (UACC-257): 105% |
| CC(=O)N1CCN(C(=O)Cn2c(-c3ccc(Cl)cc3)csc2=N)CC1 | 95.1% | 95.2% | 90.8% | 73.3% | 96.3% | 93.8% | 82% | 104% | 84.2% | 82.1% | 106% | 85.8% | 79% | 95.7% | 0.778 µM | 14.8 µM | 91.2% | 0.607 µM | 85.3% | 24.2 µM | growth at 10 µM (UACC-257): 91% |
| Cc1ccc(-c2csc(=N)n2CC(=O)N2CCOCC2)cc1 | 110% | 110% | 108% | 92.8% | 94.3% | 92.8% | 68.3% | 118% | 106% | 126% | 114% | 109% | 97.4% | 111% | 9.78 µM | 13.3 µM | 108% | 3.56 µM | 87.2% | 51.2 µM | growth at 10 µM (UACC-257): 103% |
| N=c1scc(-c2ccc(Cl)cc2)n1CC(=O)N1CCOCC1 | 92.2% | 106% | 97.1% | 78.7% | 94.4% | 97.9% | 81.8% | 105% | 91.2% | 85.9% | 103% | 94.2% | 69.7% | 107% | 9.18 µM | 16.7 µM | 101% | 1.06 µM | 84.6% | 44.9 µM | growth at 10 µM (UACC-257): 94.7% |
| Cc1ccc(-c2csc(=N)n2CC(=O)N2CCN(C)CC2)cc1 | 105% | 104% | 97.5% | 83.5% | 93.1% | 89.1% | 62.8% | 101% | 99.8% | 129% | 98.4% | 110% | 81.6% | 108% | 1.89 µM | 4.73 µM | 99.5% | 0.369 µM | 83.4% | 8.71 µM | growth at 10 µM (UACC-257): 102% |
